Data set [1] deals with Canis familiaris. As to the kind of experiment: Duration of action to obtain >20% ex vivo collagen induced platelet aggregation was reported, after 10 mg/kg (post-ig) into dogs. Format: functional, Canis lupus familiaris. The method in brief:
(§1)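 Ester prodrugs dosed orally by capsule to conscious beagle dogs (n = 2). Citrated cephalic-vein blood (2 mL) drawn before and at set times after dosing for 24 h or until back to baseline. PRP made by spinning at 260g for 6 min. Aggregation induced with equine tendon collagen (final 33 μg/mL) at 37 °C and followed for 3 min. Duration is the time with >20% inhibition versus predose control.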

In data set [2] the test system is Canis familiaris. As to the kind of experiment: Duration of action to obtain >20% ex vivo collagen induced platelet aggregation was reported, after 5 mg/kg (post-ig) into dogs. Type of data set: functional, Canis lupus familiaris. The method in brief:
as §1

For data set [3], the system named is Canis familiaris. The data set is described as follows: Duration of action to obtain >20% ex vivo collagen induced platelet aggregation was reported, after 10 mg/kg (post-ig) into dogs; duration of time >6, <24. Type of data set: functional, Canis lupus familiaris. The method in brief: as §1
Data set [4] relates to Canis familiaris. The data set is described as follows: Duration of action to obtain >20% ex vivo collagen induced platelet aggregation was reported, after 20 mg/kg (post-ig) into dogs; duration of time >6, <24. Format: functional, Canis lupus familiaris. The method in brief: as §1
For data set [5], the system named is Canis familiaris. As to the kind of experiment: Area under curve of acid 2a was determined by HPLC at a dosage of 5.45 mg/kg administered intragastrically by capsule method in dog. Format: ADME, organism-based, Canis lupus familiaris. The arrangement: dose 5.45 mg/kg, route intragastric. The settings on record: in vivo, po. Summed up:
(§2)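 Six female dogs, 7–12 kg, three per group, fasted 18 h. Prodrug ester given intragastrically as aqueous solution (2 mL/kg) by gavage or in gelatin capsule. Blood (3.5 mL) drawn via femoral vein catheter at 0.5, 1, 1.5, 2, 3, 5, 8, 13, 24 and 48 h, kept on ice, centrifuged, plasma stored at –20 °C. Acid measured in plasma by HPLC; AUC by trapezoidal method, extrapolated to infinity and back to zero.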

Data set [6] relates to Canis familiaris. The data set is described as follows: Area under curve of acid 2a was determined by HPLC at a dosage of 5.45 mg/kg administered intragastrically by gavage method in dog. Type of data set: ADME, organism-based, Canis lupus familiaris. More on the design: dose 5.45 mg/kg, route intragastric. The settings on record: in vivo, po. The method in brief:
as §2

The test system of data set [7] is Canis familiaris. The data set is described as follows: Area under curve of acid 2a was determined by HPLC at a dosage of 54.5 mg/kg administered intragastrically by capsule method in dog. Format: ADME, organism-based, Canis lupus familiaris. More on the design: dose 54.5 mg/kg, route intragastric. The settings on record: in vivo, po. The method in brief:
as §2

Data set [8] can be described thus: Area under curve of acid 2a was determined by HPLC at a dosage of 54.5 mg/kg administered intragastrically by gavage method in dog. Type of data set: ADME, organism-based. The arrangement: dose 54.5 mg/kg, route intragastric. Particulars: in vivo, po. The method in brief:
as §2

Data set [9] deals with Canis familiaris. The data set is described as follows: Duration of action to obtain >20% ex vivo collagen induced platelet aggregation was reported, after 20 mg/kg (post-ig) into dogs. Format: functional, Canis lupus familiaris. Summed up: as §1
Data set [10] deals with Canis familiaris. The data set is described as follows: Duration of action to obtain >20% ex vivo collagen induced platelet aggregation was reported, after 20 mg/kg (post-ig) into dogs; Duration of time >6, < 24. Type of data set: functional, Canis lupus familiaris. The method in brief: as §1
For data set [11], the system named is Canis familiaris. The data set is described as follows: Duration of action to obtain >20% ex vivo collagen induced platelet aggregation was reported, after 20 mg/kg (post-ig) into dogs; duration of time >3, <6. Format: functional, Canis lupus familiaris. Summed up: as §1
Data set [12] is described as follows: Area under curve was determined by HPLC at a dosage of 2.27 mg/kg administered intravenously by bolus method in dog. The arrangement: dose 2.27 mg/kg, route intravenous. Format: ADME, organism-based, Canis lupus familiaris. Particulars: in vivo, iv. The method in brief:
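Female dogs (7–12 kg, n = 3), fasted 18 h. Aqueous saline solution injected into a radial vein (0.5 mL/kg) over 2–3 min. Femoral vein blood (3.5 mL) taken at 0.25, 0.5, 1, 2, 3, 5, 8, 13 and 24 h, put on ice, centrifuged, plasma held at –20 °C. Acid level in plasma measured by HPLC; AUC by trapezoidal method extrapolated to infinity and back to zero.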

Data set [13] concerns Canis familiaris. As to the kind of experiment: Duration of action to obtain >20% ex vivo collagen induced platelet aggregation was reported, after […] 5 mg/kg orally (post-ig) into dogs. Type of data set: functional, Canis lupus familiaris. Particulars: route oral. The method in brief: as §1

As usually defined, the AUC is the area under the concentration-time curve, a measure of exposure. Read a low AUC as low exposure.

Regarding `CCOC(=O)CC(NC(=O)CCC(=O)Nc1ccc(C(=N)N)cc1)c1cccnc1` (stereo not drawn), the Duration time is over 24 h with Canis familiaris [1] and over 6 h in the data set with Canis familiaris [2].
Consider `CCOC(=O)CC(NC(=O)CCCCc1ccc(C(=N)N)cc1)c1ccccc1` (stereo not drawn), for which the Duration time in the data set on Canis familiaris [3] was over 6 h.
Turning to `CCOC(=O)CC(C)NC(=O)CCCCc1ccc(C(=N)N)cc1` (stereo not drawn), in the data set on Canis familiaris [4], the Duration time was over 6 h.
Regarding `CCOC(=O)CC(Cc1ccccc1)NC(=O)CCC(=O)Nc1ccc(C(=N)N)cc1` (stereo not drawn), the Duration time in the data set on Canis familiaris [4] is over 6 h.
Regarding `C#C[C@H](CC(=O)OCC)NC(=O)CCC(=O)Nc1ccc(C(=N)N)cc1` [XEMILOFIBAN], the AUC is 2660 ng·h/mL with Canis familiaris [5], 2730 ng·h/mL in the data set on Canis familiaris [6], 31200 ng·h/mL in the data set on Canis familiaris [7] and 31700 ng·h/mL in data set [8]. Further, the Duration time with Canis familiaris [1] was over 24 h.
Consider `C=CC(CC(=O)OCC)NC(=O)CCC(=O)Nc1ccc(C(=N)N)cc1` (stereo not drawn), for which, in the data set on Canis familiaris [9], the Duration time was over 24 h.
For `CCOC(=O)CC(C)NC(=O)CCC(=O)Nc1ccc(C(=N)N)cc1` (stereo not drawn), the Duration time in the data set on Canis familiaris [9] was over 30 h.
Regarding `CCOC(=O)CC(NC(=O)CCC(=O)Nc1ccc(C(=N)N)cc1)c1cnc2ccccc2c1` (stereo not drawn), the Duration time with Canis familiaris [2] is under 6 h.
On to `CCOC(=O)CC(NC(=O)CCC(=O)Nc1ccc(C(=N)N)cc1)c1ccccc1` (stereo not drawn), for which the Duration time in the data set with Canis familiaris [10] is over 6 h.
In the data set with Canis familiaris [11], `CCOC(=O)CC(Cc1ccccc1)NC(=O)CCCCc1ccc(C(=N)N)cc1` (stereo not drawn) had a Duration time of over 3 h.
The compound `CCOC(=O)CC(NC(=O)CCC(=O)Nc1ccc(C(=N)N)cc1)c1ccc(OCC)nc1` (stereo not drawn) came in with a Duration time with Canis familiaris [2] of under 6 h.
Regarding `C#C[C@H](CC(=O)O)NC(=O)CCC(=O)Nc1ccc(C(=N)N)cc1`, the AUC in [12] came out at 2490 ng·h/mL.
`CCOC(=O)CC(NC(=O)CCC(=O)Nc1ccc(C(=N)N)cc1)c1ccc2c(c1)OCO2` (stereo not drawn): in the data set with Canis familiaris [13], the Duration time was over 24 h.

The values above are taken from ChEMBL document CHEMBL1128602, “Potent in vitro and in vivo inhibitors of platelet aggregation based upon the Arg-Gly-Asp sequence of fibrinogen. (Aminobenzamidino)succinyl (ABAS) series of orally active fibrinogen receptor antagonists” (J Med Chem, 1995).
